The source of these data is ChEMBL document CHEMBL3853331, “Preparation, Antiepileptic Activity, and Cardiovascular Safety of Dihydropyrazoles as Brain-Penetrant T-Type Calcium Channel Blockers” (J Med Chem, 2016).

A short description of data set [1]: Drug uptake in Wistar rat brain at 10 mg/kg, po measured after 1 hr. The format is ADME, organism-based. The conditions noted are these: read-out: Drug uptake. The essentials:
(§1)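 Male Wistar rats given oral doses of 10, 30 or 100 mg/kg. Plasma, brain and CSF collected at 1 h, and at 3 h for the 10 mg/kg dose; compound concentrations measured in each.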

Data set [2] can be described thus: Drug uptake in Wistar rat CSF at 100 mg/kg, po measured after 1 hr. Format: ADME, organism-based, Cerebrospinal fluid. The conditions noted are these: read-out: Drug uptake. The essentials:
as §1

The nature of data set [3]: Plasma concentration in Wistar rat at 30 mg/kg, po measured after 1 hr. The format is ADME, organism-based.
Data set [4] is filed under the species Rattus norvegicus. Briefly: Inhibition of Wistar rat brain neuronal sodium channel assessed as reduction in peak inward current at 10 uM measured during first peak. The method, boiled down: (§2)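 Cortical neurons from E18 Wistar rat embryos, cultured 9-15 days, recorded by manual patch clamp from a holding potential of -80 mV. K+ currents: one 50-ms step to 0 mV, fast as peak outward and slow as end-of-pulse current. Na+ currents: train of fifteen 10-ms steps to 0 mV, peak inward current read at the first and last pulses. Effects read at least 180 s after application.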

Data set [5] is described as follows: Clearance in Wistar rat plasma at 0.2 mg/kg, iv administered 2 hrs after aminobenzotriazol-treatment. Format: ADME, organism-based. The method, boiled down:
(§3)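 Male Wistar rats dosed iv at 0.2 mg/kg or po at 2 mg/kg. In the inhibited arm, the broad CYP inhibitor aminobenzotriazol was given orally 2 h before dosing. Clearance, Vss and half-life derived from plasma concentrations after the iv dose; Cmax and Tmax from the po dose.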

The nature of data set [6]: Tmax in Beagle dog plasma at 10 mg/kg, po. The format is ADME, organism-based, Canis lupus familiaris.
The species named for data set [7] is Rattus norvegicus. Kind of data set: Inhibition of Wistar rat brain potassium channel at 10 uM assessed as reduction in slow potassium current at -80 mV holding potential measured after 180 secs. The method, boiled down:
as §2

Data set [8] is described as follows: Half life in Wistar rat plasma at 0.2 mg/kg, iv. The format is ADME, organism-based. The method, boiled down: as §3

What is called inhibition is the relative decrease from the control value, in per cent. As usually defined, the clearance is the rate of elimination divided by the concentration. Broadly, the Tmax is the time at which the peak concentration occurs. By half-life is commonly meant how long it takes for the measured level to halve. Read a low half-life as fast loss. `O=C(Nc1ccc(F)cc1)N1N=C(c2ccncc2)CC1c1ccc(F)cc1` (stereo not drawn): the concentration at 1 h in data set [1] stood at 800 nM; in data set [2] it was 61 nM; in data set [3], 630 nM. Besides, the inhibition is 15% in the data set listed under Rattus norvegicus [4] and 3% in the data set filed under Rattus norvegicus [7]. The clearance in data set [5] came out at 1.6 mL/min/kg. In addition, in data set [6], the time of peak concentration (Tmax) came to 0.75 h. The half-life in data set [8] was 7.1 h.
